# Measurements from ChEMBL document CHEMBL2413010, “Design and synthesis of 2-phenyl-1,4-dioxa-spiro[4.5]deca-6,9-dien-8-ones as potential anticancer agents starting from cytotoxic spiromamakone A” (Eur J Med Chem, 2013).
# Test system: HeLa
# Assay: Ratio of spiromamakone A IC50 to compound IC50 for human HeLa cells assessed as cell survival after 48 hrs by WST-8 method
# Assay type: functional
# Details: not given
row,SMILES,Ratio IC50
1,O=C1C=C[C@@]2(C=C1Cl)OC[C@@H](c1ccc(I)cc1)O2 (mixture of isomers),15

# Test system: HeLa
# Assay: Cytotoxicity against human HeLa cells assessed as cell survival after 48 hrs by WST-8 method
# Assay type: functional, cell-based
# Details: Homo sapiens, HeLa, 48 h
# In short: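 HeLa cells grown in DMEM with 10% FBS, penicillin and streptomycin at 37 °C, 5% CO2. Cells seeded at 1.0 × 10³ per well and left overnight, then exposed for 48 h to compounds in DMSO at various concentrations, with DMSO as negative control. WST-8 added for 1 h at 37 °C; formazan read at 450 nm. IC50 taken as concentration giving 50% cell survival.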
row,SMILES,IC50 [nM]
1,O=C1C=CC(=O)C12C(O)C=CC21Oc2cccc3cccc(c23)O1 (configuration not stated),2200
2,O=C1C=C[C@@]2(C=C1Cl)OC[C@@H](c1ccc(I)cc1)O2 (mixture of isomers),140
3,O=C1C=CC2(C=C1)OCC(c1ccc(-c3cnccc3Cl)cc1)O2 (racemic),1300
4,O=C1C=CC2(C=C1)OCC(c1ccc(-c3cccc(Cl)c3)cc1)O2 (racemic),1400
5,O=C1C=CC2(C=C1)OCC(c1ccc(-c3cccc(C(=O)O)c3)cc1)O2 (racemic),3100
6,O=C1C=CC2(C=C1)OCC(c1ccc(-c3ccc(C(=O)O)cc3)cc1)O2 (racemic),1700
7,COC(=O)c1cccc(-c2ccc(C3COC4(C=CC(=O)C=C4)O3)cc2)c1 (racemic),1500
8,COC(=O)c1ccc(-c2ccc(C3COC4(C=CC(=O)C=C4)O3)cc2)cc1 (racemic),2600
9,CCCOC(=O)c1cccc(-c2ccc(C3COC4(C=CC(=O)C=C4)O3)cc2)c1 (racemic),800
10,CCCOC(=O)c1ccc(-c2ccc(C3COC4(C=CC(=O)C=C4)O3)cc2)cc1 (racemic),820
11,O=C1C=CC2(C=C1)OCC(c1ccc(-c3cccc(C(F)(F)F)c3)cc1)O2 (racemic),800
12,O=C1C=CC2(C=C1)OCC(c1ccc(-c3ccccc3OCc3ccccc3)cc1)O2 (racemic),960
13,CN(C)c1ccc(-c2ccc(C3COC4(C=CC(=O)C=C4)O3)cc2)cc1 (racemic),3500
14,CS(=O)(=O)c1ccc(-c2ccc(C3COC4(C=CC(=O)C=C4)O3)cc2)cc1 (racemic),1700
15,CC(=O)Nc1ccc(-c2ccc(C3COC4(C=CC(=O)C=C4)O3)cc2)cc1 (racemic),900
16,COC(=O)c1cc(-c2ccc(C3COC4(C=CC(=O)C=C4)O3)cc2)ccc1F (racemic),1800
17,O=C1C=CC2(C=C1)OCC(c1ccc(-c3cccnc3)cc1)O2 (racemic),1500
18,O=C1C=CC2(C=C1)OCC(c1ccc(-c3ccncc3)cc1)O2 (racemic),4500
19,O=C1C=CC2(C=C1)OCC(c1ccc(-c3cncnc3)cc1)O2 (racemic),3200
20,O=C1C=CC2(C=C1)OCC(c1ccc(-c3ccoc3)cc1)O2 (racemic),2500
21,O=C1C=CC2(C=C1)OCC(c1ccc(-c3ccsc3)cc1)O2 (racemic),2500
22,O=C1C=CC2(C=C1)OCC(c1ccc(-c3cnc4ccccc4c3)cc1)O2 (racemic),790
23,O=C1C=C[C@@]2(C=C1Cl)OC[C@@H](c1ccc(-c3cccnc3)cc1)O2 (racemic),9400

row,SMILES,IC50 [nM]
1,O=C1C=C[C@@]2(C=C1Cl)OC[C@@H](c1ccc(-c3ccncc3)cc1)O2 (racemic),2300
2,O=C1C=C[C@@]2(C=C1Cl)OC[C@@H](c1ccc(-c3cncnc3)cc1)O2 (racemic),4600
3,O=C1C=C[C@@]2(C=C1Cl)OC[C@@H](c1ccc(-c3cnc4ccccc4c3)cc1)O2 (racemic),2700
4,O=C1C=CC2(C=C1)OCC(c1ccc(Br)cc1)O2 (racemic),2400
5,O=C1C=CC2(C=C1)OCC(c1cccc(I)c1)O2 (racemic),1600
6,O=C1C=CC2(C=C1)OCC(c1ccc(I)cc1)O2 (racemic),1100
7,O=C1C=CC2(C=C1)OCC(c1cccc(-c3ccccc3)c1)O2 (racemic),1400
8,O=C1C=CC2(C=C1)OCC(c1cccc(-c3cccc(F)c3)c1)O2 (racemic),1600
9,O=C1C=CC2(C=C1)OCC(c1cccc(-c3ccc(F)cc3)c1)O2 (racemic),670
10,O=C1C=CC2(C=C1)OCC(c1cccc(-c3cccc(Cl)c3)c1)O2 (racemic),1800
11,O=C1C=CC2(C=C1)OCC(c1cccc(-c3ccc(Cl)cc3)c1)O2 (racemic),850
12,CS(=O)(=O)c1ccc(-c2cccc(C3COC4(C=CC(=O)C=C4)O3)c2)cc1 (racemic),790
13,CC(=O)Nc1ccc(-c2cccc(C3COC4(C=CC(=O)C=C4)O3)c2)cc1 (racemic),880
14,O=C1C=CC2(C=C1)OCC(c1cccc(-c3cnccc3Cl)c1)O2 (racemic),1700
15,O=C1C=CC2(C=C1)OCC(c1cccc(-c3ccco3)c1)O2 (racemic),3200
16,O=C1C=CC2(C=C1)OCC(c1cccc(-c3ccsc3)c1)O2 (racemic),910
17,O=C1C=CC2(C=C1)OCC(c1cccc(-c3cccc4ccccc34)c1)O2 (racemic),1300
18,O=C1C=CC2(C=C1)OCC(c1cccc(-c3ccc4ccccc4c3)c1)O2 (racemic),1300
19,O=C1C=CC2(C=C1)OCC(c1cccc(-c3cnc4ccccc4c3)c1)O2 (racemic),2400
20,O=C1C=CC2(C=C1Cl)OCC(c1ccc(Cl)cc1)O2 (racemic; form 2),2700
21,O=C1C=CC2(C=C1Cl)OCC(c1cccc(I)c1)O2 (racemic; form 2),1600
22,O=C1C=C[C@]2(C=C1Cl)OC[C@@H](c1ccc(I)cc1)O2 (relative stereo),2400
23,O=C1C=CC2(C=C1Cl)OCC(c1cccc(Br)c1)O2 (stereo in doubt),610

# Same assay, conditions: hela
row,SMILES,IC50 [nM]
1,O=C1C=CC2(C=C1Cl)OCC(c1ccc(Br)cc1)O2 (mixture of isomers),4500
2,O=C1C=CC2(C=C1Cl)OCC(c1cccc(Br)c1)O2 (racemic),640
3,O=C1C=CC2(C=C1Cl)OCC(c1ccc(Cl)cc1)O2 (racemic; form 1),2900
4,O=C1C=CC2(C=C1Cl)OCC(c1cccc(I)c1)O2 (racemic; form 1),1500
5,O=C1C=CC2(C=C1Cl)OCC(c1ccc(Br)cc1)O2 (stereo in doubt),2100
